According to ChEMBL document CHEMBL1212859, “Novel aminopeptidase N (APN/CD13) inhibitors derived from 3-phenylalanyl-N'-substituted-2,6-piperidinedione” (Bioorg Med Chem, 2010):

Assays:
[1] = biological target: T1, Aminopeptidase N (Sus scrofa, UniProt P15145); assay: Inhibition of pig kidney microsome aminopeptidase N after 30 mins by UV-vis spectrophotometric analysis
T1 sequence (P15145 whole entry): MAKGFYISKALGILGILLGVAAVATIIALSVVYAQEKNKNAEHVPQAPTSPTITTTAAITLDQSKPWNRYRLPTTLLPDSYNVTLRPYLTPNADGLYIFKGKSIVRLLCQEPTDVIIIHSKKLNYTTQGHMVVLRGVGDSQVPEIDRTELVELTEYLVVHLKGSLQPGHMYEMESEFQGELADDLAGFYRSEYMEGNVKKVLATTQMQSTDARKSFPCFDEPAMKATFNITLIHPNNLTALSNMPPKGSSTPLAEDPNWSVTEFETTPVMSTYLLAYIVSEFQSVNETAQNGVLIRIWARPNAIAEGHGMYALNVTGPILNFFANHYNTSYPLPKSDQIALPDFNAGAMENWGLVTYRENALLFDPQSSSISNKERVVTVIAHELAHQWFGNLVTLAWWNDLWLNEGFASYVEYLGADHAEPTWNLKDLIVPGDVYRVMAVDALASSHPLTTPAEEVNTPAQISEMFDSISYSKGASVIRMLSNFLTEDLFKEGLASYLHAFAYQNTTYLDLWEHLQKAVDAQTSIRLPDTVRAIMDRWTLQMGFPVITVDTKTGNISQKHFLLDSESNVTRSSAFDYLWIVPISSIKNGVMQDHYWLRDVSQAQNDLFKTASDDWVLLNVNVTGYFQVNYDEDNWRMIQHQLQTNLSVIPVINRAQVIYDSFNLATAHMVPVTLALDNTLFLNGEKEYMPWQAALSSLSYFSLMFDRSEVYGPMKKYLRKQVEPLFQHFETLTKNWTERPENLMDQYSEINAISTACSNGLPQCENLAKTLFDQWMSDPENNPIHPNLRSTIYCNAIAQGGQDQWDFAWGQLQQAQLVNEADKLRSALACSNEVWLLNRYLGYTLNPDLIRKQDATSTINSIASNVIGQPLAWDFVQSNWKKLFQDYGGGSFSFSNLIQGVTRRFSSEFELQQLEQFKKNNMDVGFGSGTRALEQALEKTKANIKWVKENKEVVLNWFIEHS
Procedure, shortened: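 Enzyme was porcine kidney microsomal aminopeptidase at 4 mg/ml final, with L-Leu-p-nitroanilide as substrate. Inhibitor solutions were made in assay buffer adjusted to pH 7.5. Inhibitors were preincubated with enzyme for 30 min at room temperature.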

[2] = biological target: 72 kDa type IV collagenase (Homo sapiens, UniProt P08253); assay: Inhibition of MMP2 after 30 mins
72 kDa type IV collagenase, sequence (P08253 whole entry): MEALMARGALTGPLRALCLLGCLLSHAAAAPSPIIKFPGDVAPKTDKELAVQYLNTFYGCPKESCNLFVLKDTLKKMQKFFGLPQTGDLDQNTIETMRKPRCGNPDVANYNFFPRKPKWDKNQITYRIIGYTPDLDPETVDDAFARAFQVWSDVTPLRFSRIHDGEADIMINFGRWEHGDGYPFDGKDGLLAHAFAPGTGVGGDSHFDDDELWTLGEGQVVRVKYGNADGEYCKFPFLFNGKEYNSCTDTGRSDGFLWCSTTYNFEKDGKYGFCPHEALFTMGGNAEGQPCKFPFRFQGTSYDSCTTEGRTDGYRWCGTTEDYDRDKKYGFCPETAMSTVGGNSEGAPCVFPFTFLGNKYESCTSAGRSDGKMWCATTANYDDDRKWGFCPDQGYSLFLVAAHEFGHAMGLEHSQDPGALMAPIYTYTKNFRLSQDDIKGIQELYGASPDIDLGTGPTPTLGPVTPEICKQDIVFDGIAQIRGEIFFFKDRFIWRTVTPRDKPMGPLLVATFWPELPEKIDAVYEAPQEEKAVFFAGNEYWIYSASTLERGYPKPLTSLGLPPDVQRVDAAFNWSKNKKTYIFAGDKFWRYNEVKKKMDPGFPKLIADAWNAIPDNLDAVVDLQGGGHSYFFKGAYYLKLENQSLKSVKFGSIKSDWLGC
Procedure, shortened: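 Gelatinase A (MMP-2), synthesized substrate and inhibitor were dissolved together in 50 mmol/L sodium borate, pH 8.5, and incubated for 30 min at 37 °C. TNBS was used in the assay.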

[3] = system: HL-60; assay: Cytotoxicity against human HL60 cells expressing aminopeptidase N after 72 hrs by MTT assay; type: functional, cell-based; details: HL-60, 72 h
Procedure, shortened: (§1)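 Cells grown in RPMI1640 with 10% FBS at 37 °C under humidified 5% CO2. HL-60 cells have high APN expression and MDA-MB-231 cells have low expression. Plated at 10,000 cells/well and allowed 4 h in complete medium. Exposed for 72 h to five concentrations from 2000 down to […]. Proliferation read by MTT. Mean of three independent experiments.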

[4] = system: MDA-MB-231; assay: Cytotoxicity against human MDA-MB-231 cells after 72 hrs by MTT assay; type: functional, cell-based; details: MDA-MB-231, 72 h; procedure, shortened: as §1

IC50 [1] [µM]	IC50 [2] [µM]	SMILES	IC50 [3] [µM]	IC50 [4] [µM]
245	62.7	N[C@@H](Cc1ccccc1)C(=O)N[C@H]1CCC(=O)N(CC(=O)Nc2ccccc2F)C1=O	–	–
178	> 1000	COc1ccc(NC(=O)CN2C(=O)CC[C@H](NC(=O)[C@@H](N)Cc3ccccc3)C2=O)cc1	–	–
12.8	22.7	NC(Cc1ccccc1)C(=O)N[C@H]1CCC(=O)N(CC(=O)NCCC(=O)O)C1=O (single isomer, unassigned)	–	–
49.7	127	NC(Cc1ccccc1)C(=O)N[C@H]1CCC(=O)N(CC(=O)NCCC(=O)OCc2ccccc2)C1=O (single isomer, unassigned)	–	–
252	122	N[C@@H](Cc1ccccc1)C(=O)N[C@H]1CCC(=O)N(CC(=O)Nc2ccc(F)cc2)C1=O	–	–
–	157	CC(C)C[C@H](NC(=O)[C@@H](O)[C@H](N)Cc1ccccc1)C(=O)O [UBENIMEX]	1130	8590
304	141	NC(Cc1ccccc1)C(=O)N[C@H]1CCC(=O)N(CC(=O)NCC(=O)NO)C1=O (single isomer, unassigned)	–	–
6.92	60.4	N[C@@H](Cc1ccccc1)C(=O)N[C@H]1CCC(=O)N(CC(=O)Nc2cccc(Cl)c2)C1=O	2220	9480
12.6	> 1000	NC(Cc1ccccc1)C(=O)N[C@H]1CCC(=O)N(CC(=O)N[C@@H](CCC(=O)O)C(=O)O)C1=O (single isomer, unassigned)	–	–
8.42	> 1000	CC(C)C[C@H](NC(=O)CN1C(=O)CC[C@H](NC(=O)[C@@H](N)Cc2ccccc2)C1=O)C(=O)O	5210	14400
30.1	18.5	CC(C)[C@H](NC(=O)CN1C(=O)CC[C@H](NC(=O)[C@@H](N)Cc2ccccc2)C1=O)C(=O)OCc1ccccc1	–	–
6.48	12	N[C@@H](Cc1ccccc1)C(=O)N[C@H]1CCC(=O)N(CC(=O)N[C@@H](Cc2ccccc2)C(=O)OCc2ccccc2)C1=O	2540	10200
53.4	46.9	N[C@@H](Cc1ccccc1)C(=O)N[C@H]1CCC(=O)N(CC(=O)Nc2ccc(F)c(F)c2)C1=O	–	–
66.4	316	N[C@@H](Cc1ccccc1)C(=O)N[C@H]1CCC(=O)N(CC(=O)N[C@@H](Cc2ccccc2)C(=O)O)C1=O	–	–
91.6	129	C[C@H](NC(=O)CN1C(=O)CC[C@H](NC(=O)[C@@H](N)Cc2ccccc2)C1=O)C(=O)OCc1ccccc1	–	–
13.4	454	N[C@@H](Cc1ccccc1)C(=O)N[C@H]1CCC(=O)N(CC(=O)NCC(=O)OCc2ccccc2)C1=O	–	–
170	131	N[C@@H](Cc1ccccc1)C(=O)N[C@H]1CCC(=O)N(CC(=O)Nc2ccc(F)c(Cl)c2)C1=O	–	–
30.2	121	CC(C)C[C@H](NC(=O)CN1C(=O)CC[C@H](NC(=O)[C@@H](N)Cc2ccccc2)C1=O)C(=O)OCc1ccccc1	–	–
74	71.6	N[C@@H](Cc1ccccc1)C(=O)N[C@H]1CCC(=O)N(CC(=O)Nc2ccc(Br)cc2)C1=O	–	–
13.3	> 1000	CC(C)[C@H](NC(=O)CN1C(=O)CC[C@H](NC(=O)[C@@H](N)Cc2ccccc2)C1=O)C(=O)O	–	–
38.7	107	N[C@@H](Cc1ccccc1)C(=O)N[C@H]1CCC(=O)N(CC(=O)NCC(=O)O)C1=O	–	–
110	155	C[C@H](NC(=O)CN1C(=O)CC[C@H](NC(=O)[C@@H](N)Cc2ccccc2)C1=O)C(=O)O	–	–
91.4	272	N[C@@H](Cc1ccccc1)C(=O)N[C@H]1CCC(=O)N(CC(=O)N[C@@H](CCC(=O)OCc2ccccc2)C(=O)OCc2ccccc2)C1=O	–	–
5	8.27	Cc1ccc(NC(=O)CN2C(=O)CC[C@H](NC(=O)[C@@H](N)Cc3ccccc3)C2=O)c(C)c1	1970	8590
